Measured values as given in ChEMBL document CHEMBL1155231, “Fluoro-pegylated chalcones as positron emission tomography probes for in vivo imaging of beta-amyloid plaques in Alzheimer's disease” (J Med Chem, 2009).
Values belong to the compound of their own block, whether it stands above or below them. Activity calls are given as the source filed them. The rule behind the calls is not given here.

Legend:
[1] = Displacement of [125I]DMIC from amyloid beta (1 to 42) peptide
Procedure, shortened: (§1)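 Aβ(1-42) aggregated at 0.25 mg/mL in 10 mM sodium phosphate, 1 mM EDTA, pH 7.4, 37 °C for 42 h with gentle constant shaking. Competition against [125I]DMIC. Bound and free separated by GF/B filtration, filter radioactivity read by γ counter. IC50 from displacement curves of three independent experiments, Ki by Cheng-Prusoff.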

Brain [2] = experiment: Biodistribution in normal ddY mouse brain at 3.7 MBq, iv after 30 mins; type: ADME, organism-based; conditions: in vivo, 0.5 h
Procedure, shortened: (§2)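 Tracer (3.7 MBq) in 100 μL saline with 10% EtOH and 1 mg/mL ascorbic acid, injected into tail vein of 5-week-old ddY mice (22-25 g). Groups of five killed at each time; organs removed, weighed, radioactivity γ-counted and expressed as % injected dose per gram, mean ± SD of 4-5 mice.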

Blood [3] = experiment: Biodistribution in normal ddY mouse blood at 3.7 MBq, iv after 60 mins; type: ADME, organism-based; conditions: in vivo, 1 h; procedure, shortened: as §2
Brain [4] = experiment: Biodistribution in normal ddY mouse brain at 3.7 MBq, iv after 60 mins; type: ADME, organism-based; conditions: in vivo, 1 h; procedure, shortened: as §2
Blood [5] = experiment: Biodistribution in normal ddY mouse blood at 3.7 MBq, iv after 30 mins; type: ADME, organism-based; conditions: in vivo, 0.5 h; procedure, shortened: as §2
Blood [6] = experiment: Biodistribution in normal ddY mouse blood at 3.7 MBq, iv after 10 mins; type: ADME, organism-based; conditions: in vivo; procedure, shortened: as §2
Brain [7] = experiment: Biodistribution in normal ddY mouse brain at 3.7 MBq, iv after 10 mins; type: ADME, organism-based; conditions: in vivo; procedure, shortened: as §2
Brain [8] = experiment: Biodistribution in normal ddY mouse brain at 3.7 MBq, iv after 2 mins; type: ADME, organism-based; conditions: in vivo; procedure, shortened: as §2
Blood [9] = experiment: Biodistribution in normal ddY mouse blood at 3.7 MBq, iv after 2 mins; type: ADME, organism-based; conditions: in vivo; procedure, shortened: as §2
[10] = Binding affinity to amyloid beta (1 to 42) peptide; procedure, shortened: as §1
[11] = biological target: Amyloid-beta precursor protein (Homo sapiens) (UniProt P05067); experiment: Binding affinity to beta amyloid plaques in human Alzheimer's disease patient brain at 54 uCi/200 uL by autoradiography; conditions: tested as the 18F-labelled form
[12] = system: Amyloid-beta precursor protein (Homo sapiens), P05067 [K670N,M671L]; experiment: Binding affinity to human recombinant APP695 K670N and M671L Swedish double mutant plaques expressed in Tg2576 mouse brain at 100 uM after 10 mins by amyloid beta-protein immunohistostaining
Procedure, shortened: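 Female Tg2576 and age-matched wild-type mice, 20 months old; brains frozen on dry ice, cut into 10 μm serial sections. Slides incubated 10 min with 100 μM compound in 50% EtOH, washed twice 3 min in 50% EtOH, fluorescence read with excitation 450-490 nm and 520 nm long-pass. Adjacent sections immunostained for Aβ with DAB.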

Bone [13] = experiment: Biodistribution in normal ddY mouse bone at 3.7 MBq, iv after 60 mins; type: ADME, organism-based, Bone element; conditions: in vivo, 1 h; procedure, shortened: as §2
Bone [14] = experiment: Biodistribution in normal ddY mouse bone at 3.7 MBq, iv after 2 mins; type: ADME, organism-based, Bone element; conditions: in vivo; procedure, shortened: as §2
Bone [15] = experiment: Biodistribution in normal ddY mouse bone at 3.7 MBq, iv after 30 mins; type: ADME, organism-based, Bone element; conditions: in vivo, 0.5 h; procedure, shortened: as §2
Bone [16] = experiment: Biodistribution in normal ddY mouse bone at 3.7 MBq, iv after 10 mins; type: ADME, organism-based, Bone element; conditions: in vivo; procedure, shortened: as §2

Compound: CNc1ccc(/C=C/C(=O)c2ccc(OCCF)cc2)cc1
Ki [1]: 197 nM

Compound: CNc1ccc(/C=C/C(=O)c2ccc(OCCOCCF)cc2)cc1
Ki [1]: 216 nM

Compound: CNc1ccc(/C=C/c2ccc(OCCOCCOCC[18F])cc2)cc1 [FLORBETABEN F18]
Ki [10]: 6.7 nM

Compound: CNc1ccc(/C=C/C(=O)c2ccc(OCCOCCOCCF)cc2)cc1
Ki [1]: 471 nM

Compound: Nc1ccc(/C=C/C(=O)c2ccc(OCCOCCOCCF)cc2)cc1
Ki [1]: 790 nM

Compound: Nc1ccc(/C=C/C(=O)c2ccc(OCCF)cc2)cc1
Ki [1]: 679 nM

Compound: Nc1ccc(/C=C/C(=O)c2ccc(OCCOCCF)cc2)cc1
Ki [1]: 1050 nM

Compound: CN(C)c1ccc(-c2cn3cc(I)ccc3n2)cc1
Ki [1]: 28 nM

More lines, now with the values ahead:

Ki [1]: 20 nM
Compound: CN(C)c1ccc(/C=C/C(=O)c2ccc(OCCOCCF)cc2)cc1

Drug uptake (Brain [2]): 1.14 % ID/g
Drug uptake (Blood [3]): 1.44 % ID/g
Drug uptake (Brain [4]): 1 % ID/g
Drug uptake (Blood [5]): 2.54 % ID/g
Drug uptake (Blood [6]): 2.28 % ID/g
Drug uptake (Brain [7]): 2.23 % ID/g
Drug uptake (Brain [8]): 4.73 % ID/g
Drug uptake (Blood [9]): 3.48 % ID/g
Compound: CN([11CH3])c1ccc(/C=C/C(=O)c2ccc(OCCOCCF)cc2)cc1

Ki [1]: 45.7 nM
Compound: CN(C)c1ccc(/C=C/C(=O)c2ccc(OCCF)cc2)cc1

Ki [1]: 234 nM
Compound: CNc1ccc(/C=C/C(=O)c2ccc(F)cc2)cc1

Drug uptake (Brain [2]): 1.04 % ID/g
Drug uptake (Blood [3]): 1.4 % ID/g
Drug uptake (Brain [4]): 1.04 % ID/g
Drug uptake (Blood [5]): 0.39 % ID/g
Drug uptake (Blood [6]): 1.6 % ID/g
Drug uptake (Brain [7]): 1.53 % ID/g
Drug uptake (Brain [8]): 3.68 % ID/g
Drug uptake (Blood [9]): 2.61 % ID/g
Compound: CN([11CH3])c1ccc(/C=C/C(=O)c2ccc(F)cc2)cc1

Drug uptake (Brain [2]): 2.57 % ID/g
Drug uptake (Blood [3]): 2.22 % ID/g
Drug uptake (Brain [4]): 2.26 % ID/g
Drug uptake (Blood [5]): 2.12 % ID/g
Drug uptake (Blood [6]): 2.73 % ID/g
Drug uptake (Brain [7]): 3.24 % ID/g
Drug uptake (Brain [8]): 6.01 % ID/g
Drug uptake (Blood [9]): 3.65 % ID/g
Compound: CN([11CH3])c1ccc(/C=C/C(=O)c2ccc(OCCF)cc2)cc1

Activity [11]: Active
Ki [1]: 38.9 nM
Activity [12]: Active
Compound: CN(C)c1ccc(/C=C/C(=O)c2ccc(OCCOCCOCCF)cc2)cc1

Drug uptake (Brain [2]): 1.08 % ID/g
Drug uptake (Blood [3]): 1.87 % ID/g
Drug uptake (Bone [13]): 3.58 % ID/g
Drug uptake (Bone [14]): 1.8 % ID/g
Drug uptake (Brain [4]): 1.07 % ID/g
Drug uptake (Blood [5]): 2.35 % ID/g
Drug uptake (Blood [6]): 1.94 % ID/g
Drug uptake (Brain [7]): 1.52 % ID/g
Drug uptake (Bone [15]): 2.98 % ID/g
Drug uptake (Bone [16]): 1.76 % ID/g
Drug uptake (Brain [8]): 3.48 % ID/g
Drug uptake (Blood [9]): 2.09 % ID/g
Compound: CN(C)c1ccc(/C=C/C(=O)c2ccc(OCCOCCOCC[18F])cc2)cc1

Ki [1]: 49.8 nM
Compound: CN(C)c1ccc(/C=C/C(=O)c2ccc(F)cc2)cc1

Drug uptake (Brain [2]): 0.64 % ID/g
Drug uptake (Blood [3]): 0.68 % ID/g
Drug uptake (Brain [4]): 0.35 % ID/g
Drug uptake (Blood [5]): 1.01 % ID/g
Drug uptake (Blood [6]): 1.52 % ID/g
Drug uptake (Brain [7]): 1.38 % ID/g
Drug uptake (Brain [8]): 4.31 % ID/g
Drug uptake (Blood [9]): 2.44 % ID/g
Compound: CN([11CH3])c1ccc(/C=C/C(=O)c2ccc(OCCOCCOCCF)cc2)cc1

Ki [1]: 663 nM
Compound: Nc1ccc(/C=C/C(=O)c2ccc(F)cc2)cc1

Ki [1]: 13.1 nM
Compound: CN(C)c1ccc(/C=C/C(=O)c2ccc(I)cc2)cc1
